Sampled rows, rich in hits. Any-hit rate of the full collection: about 3.9%.
UPR XBP1 act: activators of adaptive XBP1 UPR arm, primary screen, cell-based, CHO-XBP1 luciferase reporter, luminescence, uHTS; hit rate 0.33% among 330,000; IRE1-XBP1 UPR activation; percent of tunicamycin response, DMSO as zero; activation, % at 20 µM;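 active means versus positive control, 20 µM dose yields 30% or more activation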
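Material: IRE1-XBP1 luciferase reporter CHO line / Quantity: one thousand reporter cells per well / Buffer or medium: F12 with 10% serum / Compound: 20 µM single concentration, DMSO 1% / Times: 6 h treatment, 37 °C / Detection: Steady-Glo luciferase glow luminescence, 10 min after reagent addition / Benchmarks: tunicamycin high, DMSO low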
697 NFkB inh: inhibitors of PMA/ionomycin-induced NF-kB reporter, 697 cells, primary screen, B-cell NF-kB inhibitor project, cell-based, luminescence, uHTS. AID 435022, 2010. 697 B-cell NF-kB luciferase reporter, 16 h. hit rate 0.33% among 330,000. inhibition, % at 4 µM; in the data active means inhibition above about 35%
Gli-Sufu antag: Gli-Sufu pathway antagonists, primary screen, luciferase luminescence, Sufu-KO-LIGHT cells, uHTS | Sufu-KO-LIGHT fibroblasts, Gli luciferase reporter luminescence | inhibition, % at 5 µM | hit rate 0.74% among 340,000;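 active means inhibition above about 55%, limit read from the data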
Jurkat NFkB inh: inhibitors of induced NF-kB luciferase reporter, primary screen, TCR NF-kB activation inhibitor project, cell-based, luminescence, uHTS | Jurkat, PMA/ionomycin-induced NF-kB luciferase reporter | inhibition, % at 4 µM | hit rate 0.53% among 330,000; in the data active means inhibition above about 50%
CHOP inhibitor: inhibitors of CHOP promoter induction, primary screen, cell-based, unfolded protein response, luciferase reporter; CHO-K1 CHOP-promoter luciferase, tunicamycin-induced, 15-18 h; inhibition, % at 10 µM; hit rate 3.8% among 220,000;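 active means compounds that reduced the stress-induced luciferase reporter signal by more than about 70% of percent inhibition, limit read from the data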
CHOP UPR activ: activators of apoptotic CHOP UPR arm, primary screen, cell-based, CHO-CHOP luciferase reporter, luminescence, uHTS. UPR activation; percent of tunicamycin response over DMSO baseline. activation, % at 10 µM. hit rate 0.34% among 330,000. AID 449763, 2010;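 active means at 10 µM dose, activation of 40% or more, normalized to positive control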
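Assay system: CHO-CHOP cells, stable luciferase reporter of PERK-eIF2a-CHOP signalling / Buffer or medium: F12 plus 10% serum / Compound dosing: one dose, 10 µM in 0.5% DMSO / Times: 6 h compound treatment, 37 °C / Technique: luciferase luminescence / Read-out: % reporter activation, DMSO baseline versus tunicamycin full activation / Benchmarks: tunicamycin and DMSO controls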
Large screens that a line does not name were inactive.

Cc1ccc(C(=O)CSc2nnc(-c3ccc4[nH]c(C)c(C)c4c3)o2)cc1C	CHOP inhibitor 74
CC1CCc2nc(NC(=O)Nc3ccc4c(c3)OCO4)sc2C1 (centres undefined)	CHOP inhibitor 84
CC(=O)Nc1ccc(NS(=O)(=O)c2ccc3c(c2)oc(=O)n3C)cc1	none (no result: CHOP inhibitor)
NC(=O)NCCCC(=O)NCC(c1ccccc1Cl)c1c[nH]c2ccccc12 (centres undefined)	none (no result: CHOP inhibitor)
Cc1ccc(-c2[nH]c3ccccc3c2C(C[N+](=O)[O-])c2ccco2)cc1 (centres undefined)	CHOP inhibitor 89
Cc1ccc(Cn2cccc2/C=C2/C(=N)N3C=CSC3=NC2=O)cc1	CHOP inhibitor 94
CC1CCCC(NC(=O)COC(=O)COc2ccc(C#N)cc2)C1C (centres undefined)	none (no result: CHOP inhibitor)
CC(C)(C)C1CCC2(CC1)SCC(=O)N2c1ccccc1 (centres undefined)	CHOP inhibitor 77
COc1cc2c(cc1O)CCN(C(=O)CSc1nncn1C)[C@@H]2C	none (no result: CHOP inhibitor)
COCCN(CC(=O)Nc1cccc(C)c1C)C(=O)CN1C(=O)NC2(CCCCC2)C1=O	none (no result: CHOP inhibitor)
Cc1cc(NC(=O)/C(C#N)=C/c2ccc(-c3cccc(C(F)(F)F)c3)o2)n(-c2ccccc2)n1	CHOP inhibitor 85
CCOC(=O)C[C@H]1c2ccccc2S(=O)(=O)N1Cc1cccc(C(F)(F)F)c1	none (no result: CHOP inhibitor)
Cc1ccc(S(=O)(=O)N2CCN(c3nc4ccccc4nc3-n3nc(C)cc3C)CC2)cc1	CHOP inhibitor 73
CCOC(=O)c1cc(C(=O)OCC)c2cc(Br)ccc2n1	CHOP inhibitor 88
O=C(CN(Cc1ccccc1)S(=O)(=O)c1ccccc1)N/N=C/c1ccc([N+](=O)[O-])cc1	CHOP inhibitor 96
COC(=O)C1=C(C)Nc2nc3ccccc3n2C1c1ccccc1F (centres undefined)	none
COc1cccc(OC)c1C(=O)NC(C)C12CC3CC(CC(C3)C1)C2 (centres undefined)	none
O=C(Nc1ccc2ccccc2c1)c1cc(F)c(F)cc1Cl	none (no result: CHOP inhibitor)
CCC(C)(C)C1CCC2(CC1)NC(=O)N(CC(=O)NCCc1c[nH]c3ccccc13)C2=O (centres undefined)	none (no result: CHOP inhibitor)
CCC[C@@H](CN1CCC[C@H]1CN1C(N)=NC[C@@H]1Cc1ccccc1)N1C[C@@H]([C@H](C)CC)N(CCCC2CCCC2)C1=N	Gli-Sufu antag 61 (no result: CHOP inhibitor)
Cc1c(C(=O)C(=O)N2c3ccccc3CC2C)c2ccccc2n1C (centres undefined)	none
COc1ccc(NC(=O)c2ccc(OC(F)F)cc2)cc1Cl	none
COc1ccc(CN(C)CC(=O)Nc2ccccc2C(=O)NC2CC2)cc1OC	none (no result: CHOP inhibitor)
O=C(CSc1nnc(NC(=O)c2ccc(F)cc2)s1)NC1CCCC1	none (no result: CHOP inhibitor)
O=[N+]([O-])c1ccc(-c2nn(-c3ccccc3)cc2/C=N/n2c(-c3ccncc3)n[nH]c2=S)cc1	CHOP inhibitor 94
CC1(C)CC(NC(=O)C2CCC(=O)N(C3CC3)C2)CC(C)(C)C1 (centres undefined)	none (no result: CHOP inhibitor)
CCOc1ccc(OCc2cccc(C(=O)N3CCCC3)c2)cc1	none
CCOc1ccccc1/C=N/NC(=O)c1nnn(-c2nonc2N)c1CN1CCC(C)CC1	none (no result: CHOP inhibitor)
COc1cc(O)c(CC=C(C)C)c(O)c1C(=O)CCc1ccc(O)cc1	CHOP inhibitor 89
COc1ccc(/C=N/NC(=O)c2ccc(COc3ccccc3Cl)o2)c(OC)c1C	CHOP inhibitor 86.8
O=C(NCCc1cccc(C(F)(F)F)c1)C1CCC(=O)N(C2CC2)C1 (centres undefined)	none (no result: CHOP inhibitor)
Cc1c(C(C)CCCO)oc(=O)c2c1Oc1c(C)c(C(C)C[C@H](C)O)oc(=O)c1C2 (some centres undefined)	none (no result: CHOP inhibitor)
Cc1ccc(/C=C2/NC(=O)N(c3ccccc3)C2=O)o1	none
Oc1nc(Nc2cccc(Cl)c2)sc1/C=C1\C=Nc2ccccc21	CHOP inhibitor 79
CN(c1ccc(O)cc1)c1nc(-c2ccccc2)cs1	CHOP inhibitor 90 (no result: UPR XBP1 act, 697 NFkB inh, Jurkat NFkB inh, CHOP UPR activ)
CCOc1cc(C(=O)O/N=C(\N)c2ccc([N+](=O)[O-])cc2)cc(OCC)c1OCC	CHOP inhibitor 79
COc1ccc(NC(=O)N(CCN2CCCC2)Cc2cc3cc(OC)c(OC)cc3[nH]c2=O)cc1	CHOP inhibitor 78
CC(NC(=O)N1CCOCC1)c1ccccc1 (centres undefined)	none (no result: CHOP inhibitor)
CCOC(=O)C1=C(c2ccccc2)N=c2s/c(=C\c3cccc(O)c3)c(=O)n2C1c1cccs1 (centres undefined)	CHOP inhibitor 90
CC(C)(C)c1ccc(C(=O)CSc2nc3ccccc3c(=O)[nH]2)cc1	CHOP inhibitor 75
COc1ccccc1NC(=O)c1cc2n(n1)C(C(F)(F)F)CC(c1ccc3c(c1)OCO3)N2 (centres undefined)	CHOP inhibitor 87.9
CC1(C)N=C(SCC(=O)Nc2ccc(Cl)cc2)C(c2ccc(Cl)cc2)=N1	CHOP inhibitor 72
S=c1[nH]nc(-c2cccs2)n1/N=C/c1cn(-c2ccccc2)nc1-c1cccs1	CHOP inhibitor 79
O=C(c1ccc2c(c1)OCO2)N(c1ccc(Br)cc1)C1C=CS(=O)(=O)C1 (centres undefined)	none (no result: CHOP inhibitor)
COc1ccc(CNc2nc(NCc3ccc(OC)cc3)n(C(C)=O)n2)cc1	none
CCOc1ccc(NC(=S)N2CCC(NC(=O)c3ccco3)CC2)cc1	none (no result: CHOP inhibitor)
Cc1cc(OCC(=O)Nc2ccccc2C)no1	none (no result: CHOP inhibitor)
C/C(CC(=O)Nc1ccc2c(c1)OCCO2)=N\NC(=O)c1ccccc1Cl	none (no result: CHOP inhibitor)
C/C(=N\Nc1ccc(F)cc1F)c1ccc(Br)s1	CHOP inhibitor 71
Cc1ccc(-c2nc3n(n2)Cc2ccccc2-3)cc1	none
O=C1c2cccc3cccc(c23)C(=O)N1/N=C/c1ccc(O)cc1O	CHOP inhibitor 70
NC(=S)NN=Cc1nccc2ccccc12	Gli-Sufu antag 65 (no result: UPR XBP1 act, 697 NFkB inh, Jurkat NFkB inh, CHOP inhibitor, CHOP UPR activ)
COc1ccc(CNCCC(c2ccccc2)c2ccc(OC(C)C)cc2)cc1OC (centres undefined)	none (no result: CHOP inhibitor)
CCc1nnc(SCC(=O)Nc2ccc(NC(C)=O)cc2)n1-n1cccc1	none (no result: CHOP inhibitor)
COc1ccc(CN(CCC(c2ccccc2)c2ccc(OC(C)C)cc2)C(=O)CCl)cc1OC (centres undefined)	CHOP inhibitor 110
Cc1ccc(NC(=O)c2cc([N+](=O)[O-])ccc2N2CCOCC2)cc1S(=O)(=O)N1CCOCC1	none (no result: CHOP inhibitor)
Cc1ccc(SCC(=O)Nc2ccc(-c3nnc(-c4ccco4)o3)cc2)cc1	CHOP inhibitor 75
Cc1ccc2nc(-c3ccc(NS(=O)(=O)c4c(C)n(C)c(=O)n(C)c4=O)cc3)sc2c1	none
Cc1ccc2nc(-c3ccc(NC(=O)CCS(=O)(=O)c4ccccc4)cc3)sc2c1	CHOP inhibitor 82
